XiGFP reactiv = activators of X-chromosome reactivation in mouse fibroblasts | 360,000 tested, 0.055% active | AID 743238 | activation, % at 7.58 µM | XiGFP mouse fibroblasts, % GFP-positive cells imaging, 3 d; cells co-treated with 5-aza-dC sensitizer; scaled so ellipticine positive control = 100%;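 active = mean normalized replicate activation at least 10% and every replicate at or above 10%; inconclusive = only one of the two criteria met; inactive = mean below 10% and not all replicates reach 10%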;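 also: 0% = median of on-plate neutral control wells and 100% = ellipticine 6 µM median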
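Schedule: 3 d treatment, 15 min room-temperature fixation; system: 68-5-11 XiGFP fibroblast line; buffer or medium: DMEM plus 5-aza-dC sensitizer; control set: ellipticine 6 µM positive control; compound: one concentration, pinned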
DENV2 CPE rescue = protects cells from dengue virus 2 cytopathic effect; DENV2-infected cells, cytopathic effect rescue, plate reader; CPE inhibition, % at 9.99 µM; 350,000 tested, 1.7% active; AID 651640; in the data active = CPE inhibition above about 20%, passing the limit was not always enough; inconclusive = no clear call, values can overlap the other calls; tested in BHK-21 cells;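 also: 0% = median of neutral control wells and 100% = median of positive control wells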
Cneo AK release = causes C. neoformans cell lysis. adenylate kinase release luminescence, 4 h; normalised: neutral wells 0, clomiphene wells 100. lysis activity, % at 15 µM. 360,000 tested, 0.2% active;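 active = mean lysis activity across replicates of at least 80%, whatever share of replicates individually reach that level; inactive = mean lysis activity below 80%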
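Assay system: log-phase C. neoformans yeast / Quantity: yeast cell density of 5 × 10^6 cells/mL / Medium: fresh YPD growth medium / Compound: single dose / Timing: static 4 h at 37 °C with compound, 1 h detection / Measured by: adenylate kinase release luminescence / Read-out: lysis from increased AK signal / Benchmarks: Clomiphene as positive lysis control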
Statin myotox sup = suppression of simvastatin myotoxicity. rescue of ATP level, % at 7.49 µM. C2C12 myotubes + simvastatin, ATP luminescence, 48 h; scaled: DMSO 0, geranylgeraniol control 100. 330,000 tested, 0.78% active. AID 602340;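 active = mean ATP rescue above about 67%, or every replicate alone reaching that limit, limit read from the data, passing the limit was not always enough; inconclusive = no clear call, values can overlap the other calls; inactive = mean under the limit and some replicate under it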;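 also: myotubes were challenged with 10 µM simvastatin during compound exposure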
* marks the source's active call; other numbers are inactive results; ? = inconclusive; . = no result shown; ! = a repeat was not active. The list is not random: actives were taken first. Their share in the collection is about 2.1%.

SMILES | XiGFP reactiv | DENV2 CPE rescue | Cneo AK release | Statin myotox sup
O=C(C[C@H]1C=C[C@@H](NS(=O)(=O)c2ccccc2)[C@@H](CO)O1)N1CCc2ccccc2C1 | -1 | -1 | -2 | 3
CC(C)CCC(O)(c1ccccc1)C(CN1CCOCC1)c1ccccc1 (stereo unspecified) | 0 | 30* | 2 | -4
COCCn1nnnc1CN(CCc1ccc(OC)c(OC)c1)Cc1cc2ccc(C)cc2[nH]c1=O | . | . | . | 103*
CN1C(=O)c2cc(NC(=O)c3cccs3)ccc2OC[C@@H]2O[C@@H](CC(=O)NCCN3CCCCC3)CC[C@H]21 | 0 | 41* | -4 | 12
O=C(C[C@H]1C=C[C@@H](NS(=O)(=O)c2ccc(F)cc2)[C@H](CO)O1)NCCc1ccncc1 | 0 | 0 | 1 | -5
O=C(c1cc2c(c(-c3cccc(Br)c3)n1)[C@H](CCO)NC2)N1CCCCC1 | 0 | 35* | . | .
COCCNC(=O)C1(C)C=CC2(CCCCC2)N1C(=O)c1ccccc1 (stereo unspecified) | 0 | 6 | 0 | 3
CC(OC(=O)c1ccc(O)cc1)C(=O)Nc1nc(-c2ccccc2)cs1 (stereo unspecified) | 0 | 38* | -2 | -6
O=C(C[C@H]1CC[C@@H](NC(=O)C2CCOCC2)[C@@H](CO)O1)Nc1ccc(-c2ccccc2)cc1 | 0 | -3 | 1 | -1
COc1ccccc1-c1ccc([C@@H]2[C@@H](C#N)N(C(=O)NC3CCCC3)[C@@H]2CO)cc1 | 0 | -9 | . | .
C[C@H](CO)N1C[C@H](C)[C@@H](CN(C)Cc2ccc(C(F)(F)F)cc2)Oc2c(NC(=O)C3CCOCC3)cccc2C1=O | 0 | -4 | 2 | 13
CN1c2ccc(Br)cc2[C@@H]2[C@@H](CCN2C(=O)C2CCCC2)[C@@H]1CO | 0 | 5 | . | .
CC(C)NC(=O)Nc1ccc2c(c1)C(=O)N([C@H](C)CO)C[C@H](C)[C@@H](CN(C)C(=O)CCCN(C)C)OCCCC[C@H](C)O2 | 0 | -5 | -2 | .
CCOC(=O)C1CCCN(C(=O)c2cc3c(-c4cccc(OC)c4)nn(C)c3s2)C1 (stereo unspecified) | . | . | -2 | 96*
CCCC(=O)N1CC2(C1)CN(C(=O)Nc1c(C)noc1C)[C@@H](CO)c1c2c2ccc(OC)cc2n1C | 0 | 5 | . | .
COc1cc(/C=C(\C#N)c2nc3ccccc3o2)ccc1O | 18* | -4 | -4 | .
Cc1ccnc(NC(=O)CCC(=O)N(CC(=O)NCC2CCCO2)Cc2ccc(F)cc2)c1 (stereo unspecified) | . | . | 0 | 91*
Cc1cc(C)c(N=C2CCCN2Cc2ccccc2)c(C#N)c1 | . | . | -2 | 84*
O=C(C[C@@H]1CC[C@H]2[C@@H](COC[C@@H](O)CN2C(=O)Nc2ccccc2)O1)NCCc1ccncc1 | 0 | -14 | -1 | -1
Cc1noc(C)c1S(=O)(=O)Nc1ccc2c(c1)C(=O)N([C@@H](C)CO)C[C@@H](C)[C@@H](CN(C)S(=O)(=O)c1cn(C)cn1)OCCCC[C@H](C)O2 | 0 | -3 | -1 | .
CC(C)(Oc1ccc(Cl)cc1)C(=O)NCc1ccco1 | . | . | -2 | 123*
CCCNC(=O)Nc1ccc2c(c1)C(=O)N(C)[C@@H]1CC[C@@H](CC(=O)NCc3ccccc3)O[C@@H]1CO2 | 0 | 56* | -4 | -19
CN1CCN(C(=O)C[C@H]2CC[C@@H]3[C@H](COC[C@H](O)CN3Cc3cccc(Cl)c3)O2)CC1 | 0 | 3 | 51 | 5
O=C(Nc1ccccc1)N1C[C@H]2[C@@H](c3ccccc31)[C@H](CO)N2Cc1ccccc1 | 0 | 57* | -2 | 19
CCCN(C)C[C@H]1OCCCC[C@@H](C)Oc2ccc(NC(=O)Nc3ccc(F)cc3)cc2C(=O)N([C@H](C)CO)C[C@@H]1C | 0 | -7 | 6 | -10
SMILES | XiGFP reactiv | DENV2 CPE rescue | Cneo AK release | Statin myotox sup
CCNC(=O)[C@H]1[C@H](CO)[C@H]2Cn3c(ccc(-c4cncnc4)c3=O)[C@H]2N1Cc1ccc2c(c1)OCO2 | 0 | 5 | 1 | 6
Cc1oc(C(=O)O)cc1COc1cccc2cccnc12 | . | . | . | 124*
CN(C(=O)c1cccnc1)c1nnc(-c2cccnc2)s1 | . | . | 9 | 19
CCc1c(C)nc(N2CCN(c3ccc(F)cc3)CC2)[nH]c1=O | 0 | -1 | 0 | -6
C[C@@H]1CN([C@H](C)CO)C(=O)c2cccc(NC(=O)c3ccc(-c4nccs4)cc3)c2O[C@H]1CN(C)S(=O)(=O)c1ccc(Cl)cc1 | -1 | 13 | 3 | -30
CO[C@@H]1CN(C)C(=O)c2ccc(NC(C)=O)cc2OC[C@H](C)N(C(=O)CC2CC2)C[C@@H]1C | 0 | . | -3 | 2
O=C(c1ccccc1)N1CCN(C(=O)c2ccc(OC(F)(F)F)cc2)CC1 | . | . | -4 | 98*
O=[N+]([O-])c1cc(Cl)ccc1N1CCCC1 | 1 | 15 | 0 | -8
C[C@@H]1CN([C@@H](C)CO)C(=O)Cc2cc(NC(=O)C3CC3)ccc2O[C@H]1CN(C)S(=O)(=O)c1ccccc1 | -1 | 34* | -1 | 6
Cc1noc(C)c1NC(=O)N(C)C[C@@H]1Oc2ccc(NC(=O)Cc3ccccc3)cc2CC(=O)N([C@H](C)CO)C[C@H]1C | 0 | 6 | 13 | 6
C[C@H]1CN([C@@H](C)CO)C(=O)c2cc(C#CC3CCCCC3)cnc2O[C@H]1CN(C)S(=O)(=O)c1ccc(F)cc1 | -1 | 72*! | -1 | -131
O=C(Nc1ccccc1C(=O)N1CCOCC1)c1ccc(F)cc1 | . | . | -1 | 86*
Cc1noc(C)c1NC(=O)Nc1cccc2c1O[C@@H](CN(C)Cc1ccc(C(=O)Nc3ccccc3N)cc1)[C@@H](C)CN([C@@H](C)CO)C2=O | 0 | -4 | . | .
Cc1noc(C)c1S(=O)(=O)Nc1ccc2c(c1)CC(=O)N([C@@H](C)CO)C[C@@H](C)[C@@H](CN(C)Cc1ccc3c(c1)OCO3)O2 | 0 | 3 | -2 | -19
Cc1ccc(/C=C2/C(=O)ON=C2c2ccccc2)o1 | 0 | 42* | . | .
COc1ccccc1NC(=O)N1CCCCN2[C@H](CO)[C@H](c3ccc(-c4cccc(C)c4)cc3)[C@@H]2C1 | 0 | 22* | -1 | .
Cc1noc(C)c1NC(=O)Nc1ccc2c(c1)C(=O)N([C@@H](C)CO)C[C@@H](C)[C@@H](CN(C)Cc1ccccc1)OCCCC[C@@H](C)O2 | 0 | 89* | 26 | .
C[C@H]1CN([C@@H](C)CO)C(=O)Cc2cc(NC(=O)CCCCCC(=O)Nc3ccccc3N)ccc2O[C@H]1CN(C)CC1CC1 | 0 | 12 | . | .
O=C(C[C@@H]1CC[C@@H](NC(=O)C2CC2)[C@H](CO)O1)NC1CCC1 | 0 | 3 | 1 | -8
CC(CNC(=O)[C@H]1O[C@@H](n2cnc3c(=O)[nH]c(N)nc32)[C@H](O)[C@@H]1O)c1ccccc1 (stereo partly specified) | 0 | 68* | . | .
C[C@@H](NC(=O)C[C@H]1CC[C@@H](NS(=O)(=O)c2cccc(F)c2)[C@H](CO)O1)c1ccccc1 | 1 | 5 | 1 | 2
C[N+](C)(C)CCN(Cc1ccc(Cl)cc1)c1ccccn1 | . | . | 3 | -13
